Reference: ChEMBL document CHEMBL1131255, “Benzylimidazolines as h5-HT1B/1D serotonin receptor ligands: a structure-affinity investigation” (J Med Chem, 1998)

Key:
[1] = molecular target: T1, 5-hydroxytryptamine receptor 1D (Homo sapiens, UniProt P28221); assay: Binding affinity towards human 5-hydroxytryptamine 1D receptor using [3H]5-HT trifluoroacetate as radioligand
[2] = molecular target: Serotonin 1 receptors; 5-HT1B & 5-HT1D (Homo sapiens) (UniProt P28222+P28221); assay: Binding Selectivity was determined [Selectivity = Ki against h5-HT1B receptor / Ki against h5-HT1D receptor]; type: protein assay
[3] = molecular target: T2, 5-hydroxytryptamine receptor 1B (Homo sapiens, UniProt P28222); assay: Binding affinity towards human 5-hydroxytryptamine 1B receptor using [3H]5-HT trifluoroacetate as radioligand
In short: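 Membrane homogenate (0.1 mg protein/well) incubated in triplicate with [3H]-5-HT (2.5 nM final) in 50 mM Tris, 10 mM MgSO4, 0.5 mM EDTA, 10 µM pargyline, 0.1% ascorbic acid, pH 7.4. Incubation 60 min at room temperature. Nonspecific binding defined with 20 µM 5-HT. Filtration over GF/B, scintillation counting.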

[4] = molecular target: T3, Adrenergic receptor alpha-2 (Homo sapiens, UniProt P08913+P18825+P18089); assay: Binding affinity towards Alpha-2 adrenergic receptor; type: protein assay
T3 sequence (P08913 whole entry): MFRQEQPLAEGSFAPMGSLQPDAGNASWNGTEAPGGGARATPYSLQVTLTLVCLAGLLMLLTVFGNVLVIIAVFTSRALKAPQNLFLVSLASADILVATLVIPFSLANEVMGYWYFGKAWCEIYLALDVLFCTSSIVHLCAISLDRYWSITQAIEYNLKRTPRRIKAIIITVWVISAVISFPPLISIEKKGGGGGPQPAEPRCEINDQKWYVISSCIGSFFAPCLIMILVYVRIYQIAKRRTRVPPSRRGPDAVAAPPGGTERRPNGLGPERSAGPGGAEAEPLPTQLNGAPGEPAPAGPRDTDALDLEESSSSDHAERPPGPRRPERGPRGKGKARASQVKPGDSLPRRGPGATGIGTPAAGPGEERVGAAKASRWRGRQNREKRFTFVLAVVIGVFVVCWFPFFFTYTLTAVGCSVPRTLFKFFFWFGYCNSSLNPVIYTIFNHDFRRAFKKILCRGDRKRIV
T3 sequence (P18825 whole entry): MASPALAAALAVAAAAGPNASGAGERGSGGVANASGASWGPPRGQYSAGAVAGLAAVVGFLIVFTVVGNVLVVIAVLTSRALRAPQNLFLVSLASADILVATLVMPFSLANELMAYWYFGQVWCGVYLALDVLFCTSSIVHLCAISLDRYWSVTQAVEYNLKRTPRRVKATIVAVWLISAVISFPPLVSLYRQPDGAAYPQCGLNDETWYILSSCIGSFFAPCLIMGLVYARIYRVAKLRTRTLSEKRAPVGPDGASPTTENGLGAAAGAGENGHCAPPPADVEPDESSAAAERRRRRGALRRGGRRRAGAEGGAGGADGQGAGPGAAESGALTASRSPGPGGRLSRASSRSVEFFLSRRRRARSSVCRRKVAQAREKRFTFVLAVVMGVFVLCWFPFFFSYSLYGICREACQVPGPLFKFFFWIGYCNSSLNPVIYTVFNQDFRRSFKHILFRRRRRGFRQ
T3 sequence (P18089 whole entry): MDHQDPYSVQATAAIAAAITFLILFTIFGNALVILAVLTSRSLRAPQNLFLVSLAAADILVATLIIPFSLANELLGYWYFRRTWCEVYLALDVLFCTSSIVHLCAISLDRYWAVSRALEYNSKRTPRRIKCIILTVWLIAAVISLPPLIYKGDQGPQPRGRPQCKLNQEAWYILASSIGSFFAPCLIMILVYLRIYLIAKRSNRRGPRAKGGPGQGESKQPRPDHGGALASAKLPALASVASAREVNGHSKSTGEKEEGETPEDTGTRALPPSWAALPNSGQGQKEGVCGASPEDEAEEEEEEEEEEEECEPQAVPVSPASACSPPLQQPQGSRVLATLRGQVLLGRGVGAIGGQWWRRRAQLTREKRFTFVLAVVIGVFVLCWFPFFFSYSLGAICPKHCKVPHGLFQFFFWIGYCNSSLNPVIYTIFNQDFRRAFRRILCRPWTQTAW

[5] = molecular target: T2, 5-hydroxytryptamine receptor 1B; assay: Adenyl cyclase activity was expressed as percent forskolin response against 5-hydroxytryptamine 1B receptor at concentration 1 uM; type: functional
In short: (§1)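 Agonist test in CHO Pro 5 cells stably transfected with human h5-HT1B or h5-HT1D receptors. Compound added to culture medium with 10 µM forskolin and 0.5 mM IBMX, 30 min at 37 °C. Stopped with cold ethanolic 5 mM EDTA (2:1 v/v) to extract cAMP. cAMP measured by enzyme immunoassay; mean ± SEM from three or more experiments.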

[6] = molecular target: T1, 5-hydroxytryptamine receptor 1D; assay: Adenyl cyclase activity was expressed as percent forskolin response against 5-hydroxytryptamine 1D receptor at concentration 1 uM; type: functional; in short: as §1
[7] = molecular target: T1, 5-hydroxytryptamine receptor 1D; assay: Adenyl cyclase activity was expressed as percent forskolin response against 5-hydroxytryptamine 1D receptor at concentration 10 uM; type: functional; in short: as §1
[8] = molecular target: T2, 5-hydroxytryptamine receptor 1B; assay: Adenyl cyclase activity was expressed as percent forskolin response against 5-hydroxytryptamine 1B receptor at concentration 10 uM; type: functional; in short: as §1
[9] = Tested for 5-hydroxytryptamine 1D like receptor-mediated vascular effect in rabbit saphenous vein (RSV)
[10] = molecular target: Adrenergic receptor alpha; assay: Binding affinity towards Alpha-1 adrenergic receptor; type: protein assay, Canis lupus familiaris

T2 sequence (P28222 whole entry): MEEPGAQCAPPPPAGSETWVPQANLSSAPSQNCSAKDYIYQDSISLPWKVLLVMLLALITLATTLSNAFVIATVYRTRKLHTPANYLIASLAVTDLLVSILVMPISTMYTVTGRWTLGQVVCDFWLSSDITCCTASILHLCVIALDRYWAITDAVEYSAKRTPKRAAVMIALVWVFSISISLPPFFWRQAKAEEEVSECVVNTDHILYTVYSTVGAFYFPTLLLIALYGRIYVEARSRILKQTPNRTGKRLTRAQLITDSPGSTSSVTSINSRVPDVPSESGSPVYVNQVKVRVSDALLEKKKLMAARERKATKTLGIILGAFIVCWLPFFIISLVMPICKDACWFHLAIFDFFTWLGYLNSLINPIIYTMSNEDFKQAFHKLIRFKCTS
T1 sequence (P28221 whole entry): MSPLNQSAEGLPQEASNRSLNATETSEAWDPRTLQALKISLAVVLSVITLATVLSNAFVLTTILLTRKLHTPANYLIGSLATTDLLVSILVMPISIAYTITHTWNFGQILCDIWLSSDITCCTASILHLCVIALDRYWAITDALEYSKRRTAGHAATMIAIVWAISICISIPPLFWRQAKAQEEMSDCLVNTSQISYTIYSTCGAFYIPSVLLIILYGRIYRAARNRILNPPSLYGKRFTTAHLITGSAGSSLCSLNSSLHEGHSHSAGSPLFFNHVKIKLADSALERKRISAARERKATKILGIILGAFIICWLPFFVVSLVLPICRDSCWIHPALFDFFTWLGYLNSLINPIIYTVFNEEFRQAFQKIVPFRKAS

Row | Structure (SMILES) | Ki [1] [µM] | Selectivity [2] | Ki [3] [µM] | also measured
1 | Oc1cccc(CC2=NCCN2)c1 | > 10 | < 1 | 3.74 | –
2 | Cc1cc(C(C)C)cc(C)c1CC1=NCCN1 | 0.0011 | 34 | – | Ki [4]: > 0.5 µM; Response [5]: 53%; Response [6]: 34%; Response [7]: 34%; Response [8]: 56%; EC50 [9]: 0.138 µM; Ki [10]: 0.065 µM
3 | Cc1ccc(O)c(C)c1CC1=NCCN1 | 1.03 | 6 | 5.79 | –
4 | Nc1ccc(CC2=NCCN2)cc1 | > 10 | – | > 10 | –
5 | COc1cccc(CC2=NCCN2)c1 | – | – | 1.63 | –
6 | c1ccc(-c2ccc(CC3=NCCN3)cc2)cc1 | > 10 | – | > 10 | –
7 | Cc1cc(C(C)(C)C)c(O)c(C)c1CC1=NCCN1 [OXYMETAZOLINE] | – | – | 0.0003 | Response [5]: 57%; Response [6]: 40%; Response [7]: 35%; Response [8]: 40%
8 | Cc1cccc(C)c1CC1=NCCN1 | 2.21 | > 4 | > 10 | –
9 | CC(C)(C)c1ccc(CC2=NCCN2)cc1 | – | 65 | 6.83 | Ki [4]: 1.12 µM; Response [5]: 99%; Response [6]: 69%; Response [7]: 65%; Response [8]: 86%; EC50 [9]: > 10 µM; Ki [10]: 2.625 µM
10 | Cc1cc(C)c(CC2=NCCN2)c(C)c1 | 0.072 | 48 | – | Response [5]: 49%; Response [6]: 23%; Response [7]: 49%; Response [8]: 52%; EC50 [9]: 0.15 µM
11 | CC(C)c1ccc(CC2=NCCN2)cc1 | – | 8 | – | –
12 | CCCCc1ccc(CC2=NCCN2)cc1 | 2.52 | > 4 | > 10 | –
13 | Cc1ccc(CC2=NCCN2)c(C)c1O | 1.9 | 1 | 2 | –
14 | Cc1cc(C(C)(C)C)ccc1CC1=NCCN1 | – | 105 | – | Ki [4]: > 0.5 µM; Response [5]: 63%; Response [6]: 51%; Response [7]: 50%; Response [8]: 58%; EC50 [9]: 1.67 µM; Ki [10]: 0.154 µM
15 | CCCc1ccc(CC2=NCCN2)cc1 | 2.38 | > 4 | > 10 | –
16 | c1ccc(CC2=NCCN2)cc1 [TOLAZOLINE] | > 10 | – | > 10 | –
17 | CNCCc1c(C)cc(C(C)(C)C)cc1C | > 5 | – | > 10 | –
18 | Cc1ccc(CC2=NCCN2)c(C)c1OCc1ccccc1 | 1.1 | 4 | 3.87 | –
19 | CCc1ccc(CC2=NCCN2)cc1 | > 10 | – | > 10 | –
20 | O=[N+]([O-])c1ccc(CC2=NCCN2)cc1 | > 10 | – | > 10 | –
21 | Cc1cc(C(C)(C)C)cc(C)c1CC1=NCCN1C | – | – | > 5 | –
22 | Cc1cc(C(C)(C)C)cc(C)c1CCN | 1.36 | – | > 10 | –
23 | Cc1cc(Br)cc(C)c1CC1=NCCN1 | – | 21 | – | –
24 | Brc1ccc(CC2=NCCN2)cc1 | 4.39 | > 2 | > 10 | –
25 | Cc1cc(C(C)(C)C)cc(C)c1CC1=NCCN1 [XYLOMETAZOLINE] | – | – | 0.014 | Ki [4]: > 0.5 µM; Response [5]: 51%; Response [6]: 38%; Response [7]: 41%; Response [8]: 64%; Ki [10]: 0.091 µM
26 | CN1CCN=C1Cc1ccccc1 | – | – | > 10 | –
